ChEMBL document CHEMBL1127529, “Antipsoriatic anthrones with modulated redox properties. 2. Novel derivatives of chrysarobin and isochrysarobin--antiproliferative activity and 5-lipoxygenase inhibition” (J Med Chem, 1994)

Key:
[1] = biological target: T1, Arachidonate 5-lipoxygenase (Bos taurus, UniProt Q9BEG3); assay: Inhibition of 5-lipoxygenase in bovine polymorphonuclear leukocytes; assay type: cell-based
T1 sequence (Q9BEG3 whole entry): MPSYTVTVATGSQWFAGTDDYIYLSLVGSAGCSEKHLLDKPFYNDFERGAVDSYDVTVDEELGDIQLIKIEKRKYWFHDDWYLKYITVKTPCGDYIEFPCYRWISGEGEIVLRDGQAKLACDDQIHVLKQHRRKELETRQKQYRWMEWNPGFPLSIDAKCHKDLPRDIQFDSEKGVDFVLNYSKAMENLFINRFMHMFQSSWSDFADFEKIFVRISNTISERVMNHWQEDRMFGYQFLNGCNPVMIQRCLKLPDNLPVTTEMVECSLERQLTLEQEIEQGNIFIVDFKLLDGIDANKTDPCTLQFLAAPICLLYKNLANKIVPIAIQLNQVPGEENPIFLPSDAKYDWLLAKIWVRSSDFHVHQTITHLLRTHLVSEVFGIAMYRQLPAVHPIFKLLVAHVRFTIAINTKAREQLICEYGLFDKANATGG
Summary of the method: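 Bovine PMNL (10^7 cells/mL) were stimulated with Ca-ionophore. Compound was preincubated for 15 min at 37 °C.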

[2] = Reducing activity against 2,2-diphenyl-1-picrylhydrazyl (DPPH) with equimolar compound; assay type: functional
Summary of the method: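 Test compound and DPPH, each 10⁻⁴ M in acetone/PBS (1-1 v/v), mixed 1 mL + 1 mL. DPPH reduction followed spectrophotometrically at 516 nm. Reciprocal DPPH concentration plotted against time gave straight lines, and second-order rate constants (M⁻¹ s⁻¹) were taken from the slopes. Values are means, N = 3-6. Highly reactive compounds gave approximate values only.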

[3] = Deoxyribose degradation as a measure of hydroxy radical formation.; assay type: functional
Summary of the method: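 2-Deoxy-D-ribose (2 mM) was incubated with FeCl3 (0.1 mM) and compound (75 μM) in KH2PO4-KOH buffer pH 7.4 (30 mM) for 2 h at 37 °C with shaking. TBA-reactive material was read at 532 nm. Result is µmol malondialdehyde per mmol deoxyribose.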

[4] = Partition coefficient (logP) (HPLC); assay type: physicochemical; settings: octanol/water
Summary of the method: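 Reversed-phase HPLC with MeOH/water/HOAc (77-23-0.1) as eluant, adjusted to pH 5.5 with concentrated NH3.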

HaCaT = assay: Antiproliferative activity against HaCaT cells; assay type: functional, cell-based; settings: Homo sapiens
Summary of the method: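 HaCaT human keratinocytes were kept in DMEM with 10% FCS, penicillin and streptomycin at 37 °C under 8% CO2. After 48 h the cells were detached with trypsin/EDTA and counted by phase-contrast microscopy.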

Liposome = assay: Inhibition of 2,2'-azobis(2-aminopropane)hydrochloride (AAPH) induced lipid peroxidation in bovine brain phospholipid liposomes; assay type: functional, subcellular, Bos taurus

Row | Compound | IC50 [1] | kDPPH [2] | DD (uM of MDA mM-1) [3] | logP [4] | IC50 (HaCaT) | IC50 (Liposome)
1 | COc1ccc(C(=O)c2cc(O)c3c(c2)Cc2cccc(O)c2C3=O)cc1 | > 30 µM | > 100 M⁻¹ s⁻¹ | 0.98 | 4.83 | 1.7 µM | 
2 | COc1ccc(CCCc2ccc3c(c2O)C(=O)c2c(O)cccc2C3)cc1 | 30 µM | 14 M⁻¹ s⁻¹ | < 0.15 | 6.46 | > 5 µM | 
3 | O=C1c2c(O)cccc2Cc2cc(Cc3ccccc3)cc(O)c21 | > 30 µM | 18.1 M⁻¹ s⁻¹ | < 0.25 | 5.29 |  | 64 µM
4 | O=C1c2c(O)cccc2Cc2ccc(Cc3cccc(Oc4ccccc4)c3)c(O)c21 | > 30 µM | 6.4 M⁻¹ s⁻¹ | < 0.15 | 6.35 |  | 
5 | O=C1c2c(O)cccc2Cc2ccc(CCCCc3ccccc3)c(O)c21 | > 30 µM | 10.4 M⁻¹ s⁻¹ | < 0.15 | 6.81 |  | 112 µM
6 | COc1cc(CCCc2ccc3c(c2O)C(=O)c2c(O)cccc2C3)cc(OC)c1OC | 6 µM | > 100 M⁻¹ s⁻¹ | < 0.15 | 5.64 | 2 µM | 
7 | O=C(c1ccccc1)c1cc(O)c2c(c1)Cc1cccc(O)c1C2=O | > 30 µM | > 100 M⁻¹ s⁻¹ | 1.97 | 4.83 |  | 40 µM
8 | Cc1ccc(C(=O)c2cc(O)c3c(c2)Cc2cccc(O)c2C3=O)cc1 | > 30 µM | > 100 M⁻¹ s⁻¹ | 1.01 | 5.14 |  | 40 µM
9 | COc1ccc(Cc2ccc3c(c2O)C(=O)c2c(O)cccc2C3)cc1OC | > 30 µM | > 100 M⁻¹ s⁻¹ | < 0.15 | 5.79 |  | 
10 | COc1ccc(OC)c(Cc2cc(O)c3c(c2)Cc2cccc(O)c2C3=O)c1 | > 30 µM | 14.8 M⁻¹ s⁻¹ | 0.51 | 5.17 | 0.2 µM | 
11 | O=C1c2c(O)cccc2Cc2cc(Cc3ccc(O)c(O)c3)cc(O)c21 | 2 µM | > 100 M⁻¹ s⁻¹ | 0.41 | 3.88 | 0.5 µM | 4 µM
12 | O=C1c2c(O)cccc2Cc2ccc(Cc3ccccc3O)c(O)c21 | 5 µM | > 100 M⁻¹ s⁻¹ | 0.35 | 4.67 | 0.7 µM | 25 µM
13 | O=C1c2c(O)cccc2Cc2ccc(CCCc3cc(O)c(O)c(O)c3)c(O)c21 | 0.6 µM | > 100 M⁻¹ s⁻¹ | 2.97 | 3.96 | 0.5 µM | 5 µM
14 | O=C1c2c(O)cccc2Cc2ccc(CCCc3ccccc3)c(O)c21 | 11 µM | 11.1 M⁻¹ s⁻¹ | 0.56 | 6.44 | > 5 µM | 67 µM
15 | COc1ccc(Cc2cc(O)c3c(c2)Cc2cccc(O)c2C3=O)c(OC)c1 | > 30 µM | 10.3 M⁻¹ s⁻¹ | 0.32 | 5.34 | 0.4 µM | > 200 µM
16 | COc1ccc(OC)c(Cc2ccc3c(c2O)C(=O)c2c(O)cccc2C3)c1 | > 30 µM | > 100 M⁻¹ s⁻¹ | < 0.15 | 5.72 |  | > 200 µM
17 | COc1ccc(Cc2cc(O)c3c(c2)Cc2cccc(O)c2C3=O)cc1 | > 30 µM | 11.2 M⁻¹ s⁻¹ | < 0.15 | 5.3 | 0.3 µM | 33 µM

Row | Compound | IC50 [1] | kDPPH [2] | DD (uM of MDA mM-1) [3] | logP [4] | IC50 (HaCaT) | IC50 (Liposome)
18 | O=C1c2c(O)cccc2Cc2ccc(Cc3ccccc3)c(O)c21 | > 30 µM | 11.2 M⁻¹ s⁻¹ | < 0.25 | 5.61 | > 5 µM | 98 µM
19 | O=C1c2c(O)cccc2Cc2ccc(Cc3ccc(Cl)cc3)c(O)c21 | > 30 µM | 19.3 M⁻¹ s⁻¹ | < 0.15 | 5.98 |  | 150 µM
20 | COC(=O)c1ccc(Cc2ccc3c(c2O)C(=O)c2c(O)cccc2C3)cc1 | > 30 µM | 10.4 M⁻¹ s⁻¹ | < 0.25 | 5.34 |  | 
21 | O=C1c2c(O)cccc2Cc2ccc(Cc3ccc(C(F)(F)F)cc3)c(O)c21 | > 30 µM | 3.7 M⁻¹ s⁻¹ | < 0.15 | 5.92 | > 5 µM | 
22 | O=C1c2c(O)cccc2Cc2ccc(Cc3ccc(O)cc3)c(O)c21 | 7 µM | > 100 M⁻¹ s⁻¹ | 0.38 | 4.66 | 0.8 µM | 43 µM
23 | O=C1c2c(O)cccc2Cc2ccc(CCc3ccccc3)c(O)c21 | > 30 µM | 16.1 M⁻¹ s⁻¹ | < 0.15 | 6.23 |  | 110 µM
24 | O=C1c2c(O)cccc2Cc2cc(Cc3cc(O)ccc3O)cc(O)c21 |  | > 100 M⁻¹ s⁻¹ | 1.74 | 3.2 | 0.4 µM | 3 µM
25 | O=C(c1ccccc1)c1ccc2c(c1O)C(=O)c1c(O)cccc1C2 | 18 µM | > 100 M⁻¹ s⁻¹ | 2.68 | 4.47 | 1.6 µM | 43 µM
26 | COc1ccc(Cc2ccc3c(c2O)C(=O)c2c(O)cccc2C3)cc1 | > 30 µM | 11.3 M⁻¹ s⁻¹ | < 0.25 | 5.62 |  | 
27 | COc1ccccc1Cc1ccc2c(c1O)C(=O)c1c(O)cccc1C2 | > 30 µM | 12 M⁻¹ s⁻¹ | < 0.25 | 5.62 |  | 
28 | O=C1c2c(O)cccc2Cc2ccc(Cc3cc(O)ccc3O)c(O)c21 | 0.9 µM | > 100 M⁻¹ s⁻¹ | 1.46 | 3.33 | 0.7 µM | 7 µM
29 | O=C(O)c1ccc(Cc2ccc3c(c2O)C(=O)c2c(O)cccc2C3)cc1 |  | 9.9 M⁻¹ s⁻¹ | < 0.25 | 4.1 |  | 62 µM
30 | CC(Cc1ccc(O)c(O)c1)C(C)Cc1ccc(O)c(O)c1 (centres undefined) [NORDIHYDROGUAIARETIC ACID] |  |  |  |  |  | 2 µM
31 | O=C1c2c(O)cccc2Cc2ccc(Cc3ccc(O)c(O)c3)c(O)c21 | 4 µM | > 100 M⁻¹ s⁻¹ | 1.82 | 4.01 | 0.4 µM | 
32 | COC(=O)c1ccccc1Cc1ccc2c(c1O)C(=O)c1c(O)cccc1C2 | > 30 µM | 11.4 M⁻¹ s⁻¹ | < 0.15 | 5.24 |  | 
33 | COc1ccc(Cc2ccc3c(c2O)C(=O)c2c(O)cccc2C3)c(OC)c1 | > 30 µM | > 100 M⁻¹ s⁻¹ | < 0.15 | 5.04 | > 5 µM | 
